Experimental data from different studies.
Protocols differ between the studies behind these lines.
Target: 1-phosphatidylinositol 3-phosphate 5-kinase (PIKFYVE, Homo sapiens, UniProt Q9Y2I7)

CN(C)c1nccc(-c2cnc3ncccn23)n1
remaining binding (binding; 1 µM): 78%

O=C(NCCCN1CCOCC1)c1ccc(Nc2nccc(-c3cc4ccccc4s3)n2)cc1
remaining binding (binding, competition with immobilised ligand; 1 µM): 0.3%

CO[C@H]1CC[C@H](CNc2ccc(S(=O)(=O)NC(=O)c3ccc(N4CCN(CC5=C(c6ccc(Cl)cc6)CC(C)(C)CC5)CC4)cc3Oc3cnc4[nH]ccc4c3)cc2[N+](=O)[O-])CC1
remaining binding (cell-free assay, competition with immobilised ligand; 1 µM): 89%

CNC(=O)[C@@H]1CC[C@@H](n2c(-c3ccc4cnccc4c3)nc3ccc(C(=O)NCc4cccc(C(N)=O)c4)cc32)C1
remaining binding (binding, competition with immobilised ligand; 1 µM): 14%

N[C@@H]1CCN(c2nccc(-c3cnn4ncccc34)n2)C1
remaining binding (binding; 1 µM): 78%

COc1ccc2c(c1)O[C@@H](c1ccc(OC)c(OC)c1)C[C@H]2NC(=O)C1(c2ccc3c(c2)OC(F)(F)O3)CC1
remaining binding (cell-free assay, competition with immobilised ligand; 1 µM): 100%

COc1cnc(Nc2cccc(S(N)(=O)=O)c2)nc1N1CCN(c2ccccc2)CC1
remaining binding (binding, competition with immobilised ligand; 1 µM): 85%

CN(CCCC(F)(F)F)c1nccc(-c2cnn3ncccc23)n1
remaining binding (binding; 1 µM): 45%

CN1CCN(c2cnc3c(C4CCN(C(=O)c5ccc(OC(F)(F)F)cc5N)CC4)ncnc3c2)CC1
remaining binding (cell-free assay, competition with immobilised ligand; 1 µM): 98%

C[C@@H]1CCN(c2nccc(-c3cnn4ncccc34)n2)C1
remaining binding (binding; 1 µM): 99%

FC(F)(F)c1ccc2c(c1)nc(-c1cccnc1)n2C1CC1
remaining binding (cell-free assay, competition with immobilised ligand; 1 µM): 99%

O=C(NCC1CCOCC1)c1n[nH]cc1NC(=O)c1c(F)cccc1F
remaining binding (binding, competition with immobilised ligand; 1 µM): 100%

CN([C@@H]1CCc2c(CC(=O)O)c3ccccc3n2C1)S(=O)(=O)c1ccc(F)cc1
remaining binding (cell-free assay, competition with immobilised ligand; 1 µM): 100%

COc1ncc2cc3ccccc3nc2c1C#N
remaining binding (cell-free assay, competition with immobilised ligand; 5 µM): 90%

O=C(c1ccc(Nc2ncc(Cl)c(-c3cc4ccccc4s3)n2)cc1)N1CCC(N2CCCC2)CC1
remaining binding (binding, competition with immobilised ligand; 1 µM): 72%

Cc1cnn2ncc(-c3ccnc(N(C)C)n3)c2c1
remaining binding (binding; 1 µM): 87%

O=C(c1ccc(Nc2nccc(-c3cc4ccccc4s3)n2)cc1)N1CCC(N2CCCC2)CC1
remaining binding (binding, competition with immobilised ligand; 1 µM): 0.6%

Nc1ncc2c(n1)-c1c([nH]c3ccc(C#CC4CC4)cc13)CCCC2
remaining binding (binding, competition with immobilised ligand; 1 µM): 9.8%

c1cnn2ncc(-c3ccnc(N4CCC45COC5)n3)c2c1
remaining binding (binding; 1 µM): 92%
